Laboratory results as given in PMC2843780 (Bioorganic & medicinal chemistry letters, 2010).
Read-outs that look alike come from different tables or passages of the source.

Columns and labels:
[1] = tested on: M1; details: cited from earlier work; for IC50: read-out: M1 IC50, MLSCN screen hit
[2] = molecular target: hM3 (Homo sapiens, UniProt P20309); assay: calcium mobilization assay, hM3 CHO-K1 cells; assay type: cell-based
[3] = molecular target: T1, hM2 (Homo sapiens, UniProt P08172); assay: calcium mobilization assay, hM2 CHO cells with Gqi5 chimeric G protein; assay type: cell-based; details: compound at 10 μM
T1 sequence (P08172 1-466): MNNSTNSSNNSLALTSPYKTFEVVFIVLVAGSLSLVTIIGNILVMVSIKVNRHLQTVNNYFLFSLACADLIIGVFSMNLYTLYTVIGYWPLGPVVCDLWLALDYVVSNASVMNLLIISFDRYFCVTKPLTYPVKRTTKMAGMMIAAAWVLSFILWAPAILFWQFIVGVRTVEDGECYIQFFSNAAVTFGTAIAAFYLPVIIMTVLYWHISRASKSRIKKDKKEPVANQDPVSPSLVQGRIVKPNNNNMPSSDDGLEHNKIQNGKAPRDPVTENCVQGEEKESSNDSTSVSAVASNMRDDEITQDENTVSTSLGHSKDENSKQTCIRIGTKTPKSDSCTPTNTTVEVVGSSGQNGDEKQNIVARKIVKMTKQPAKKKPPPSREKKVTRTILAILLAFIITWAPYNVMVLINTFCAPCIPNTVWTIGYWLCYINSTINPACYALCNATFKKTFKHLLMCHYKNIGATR
How it was run: (§1)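 CHO-K1 cells stably expressing human receptor (M2 line also stably transfected with Gqi5 chimeric G protein so it signals through calcium; M5 line without chimera) were plated overnight. Cells were loaded with 2 μM Fluo-4 AM in HBSS/20 mM HEPES/2.5 mM probenecid, pH 7.4, for 45 min at 37°C, then dye was replaced with buffer. Cells were pre-incubated with 10 μM test compound, then given sub-maximal acetylcholine or carbachol. Signal was normalized to baseline and expressed as % of maximal acetylcholine response.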

[4] = molecular target: T2, hM5 (Homo sapiens, UniProt P08912); assay: calcium mobilization assay, hM5 CHO-K1 cells; assay type: cell-based; details: compound at 10 μM
T2 sequence (P08912 1-532): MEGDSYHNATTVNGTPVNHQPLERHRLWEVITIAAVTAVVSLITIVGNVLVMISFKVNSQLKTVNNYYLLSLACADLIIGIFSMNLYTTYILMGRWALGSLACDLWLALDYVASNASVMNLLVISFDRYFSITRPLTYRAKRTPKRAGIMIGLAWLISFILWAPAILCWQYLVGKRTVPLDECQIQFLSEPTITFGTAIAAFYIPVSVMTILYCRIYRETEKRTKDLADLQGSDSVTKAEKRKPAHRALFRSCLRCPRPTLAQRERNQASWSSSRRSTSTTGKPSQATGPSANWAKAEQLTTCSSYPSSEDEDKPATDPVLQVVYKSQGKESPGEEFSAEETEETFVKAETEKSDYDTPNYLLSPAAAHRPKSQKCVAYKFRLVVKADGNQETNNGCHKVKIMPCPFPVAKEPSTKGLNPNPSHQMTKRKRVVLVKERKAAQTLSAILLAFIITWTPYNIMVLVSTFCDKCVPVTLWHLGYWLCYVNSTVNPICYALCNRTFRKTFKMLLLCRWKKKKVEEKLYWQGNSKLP
How it was run: as §1

Sequence of hM3 (P20309 whole entry): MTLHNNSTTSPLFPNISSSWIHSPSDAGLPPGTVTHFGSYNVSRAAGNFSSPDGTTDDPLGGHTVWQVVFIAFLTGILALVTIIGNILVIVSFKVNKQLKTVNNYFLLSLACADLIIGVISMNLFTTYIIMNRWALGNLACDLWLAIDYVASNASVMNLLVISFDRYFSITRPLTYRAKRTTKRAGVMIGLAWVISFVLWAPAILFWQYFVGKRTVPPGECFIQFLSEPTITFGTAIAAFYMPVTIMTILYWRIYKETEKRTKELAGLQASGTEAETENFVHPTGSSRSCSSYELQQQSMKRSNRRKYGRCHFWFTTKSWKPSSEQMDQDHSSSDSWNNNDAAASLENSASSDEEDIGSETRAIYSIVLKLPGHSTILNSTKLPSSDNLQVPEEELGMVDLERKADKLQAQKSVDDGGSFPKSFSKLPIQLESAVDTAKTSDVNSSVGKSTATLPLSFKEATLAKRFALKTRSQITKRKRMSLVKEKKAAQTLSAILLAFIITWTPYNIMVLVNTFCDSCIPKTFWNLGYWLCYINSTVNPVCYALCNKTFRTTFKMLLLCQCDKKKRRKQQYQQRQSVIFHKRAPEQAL

CCN1CCN(c2ccc(NC(=O)CCC3CCCC3)cc2Cl)CC1 [Compound 5]
selectivity versus M4 ([1]; M1 over M4): > 340 fold
IC50 [1]: 0.441 µM

CCN1CCN(c2ccc(NC(=O)c3ccccc3)cc2Cl)CC1 [Compound 6]
selectivity versus M2-M5 ([1]; M1 over M2-M5): > 30 fold
IC50 ([1]; original sample): 5 µM

CCN1CCN(c2ccc(NC(=O)c3ccccc3Cl)cc2Cl)CC1 [Compound 8a]
IC50 [2]: 8.2 µM

CCN1CCN(c2ccc(NC(=O)c3cc(C(F)(F)F)cc(C(F)(F)F)c3)cc2Cl)CC1 [Compound 8i]
effect on an ACh EC80 on M2 [3]: little effect
effect on an ACh EC80 on M5 [4]: little effect
effect on an ACh EC80 on M3 ([2]; compound at 10 μM): little effect
